High-throughput results (PubChem)
Rev-RRE block: inhibitors of HIV-1 Rev-RRE RNA interaction; Rev peptide-RRE RNA binding, FRET; inhibition, % at 8 µM; P05866; 97,000 compounds, 0.79% hits;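 active = inhibition above the screen-wide mean plus 3 SD, cut at about 35% in these data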;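 also: 0% = median DMSO wells and 100% = median Neomycin B control wells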
Target sequence (P05866 whole entry, looked up): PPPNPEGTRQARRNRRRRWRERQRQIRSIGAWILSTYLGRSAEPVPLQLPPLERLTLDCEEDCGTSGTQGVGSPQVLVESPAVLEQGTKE
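Assay system: Labelled RRE RNA duplex and labelled Rev peptide | Times: 5 min preincubation and 15 min binding, 25 °C | Detection: FRET, ex 480 nm, em 540 and 671 nm | Evaluation: % inhibition of FRET ratio versus controls | Benchmarks: DMSO wells as 0% and neomycin B wells as 100% inhibition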
PLK1 inh: inhibitors of human PLK1 kinase. recombinant PLK1 kinase, TR-FRET peptide phosphorylation. 97,000 compounds, 0.53% hits. P53350. inhibition, % at 10 µM. AID 619;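 active = inhibition of 50% or more in the single-concentration screen; inactive = inhibition below 50%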;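 also: 0% = DMSO max control and 100% = H-89 dihydrochloride min control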
Target sequence (P53350 whole entry, looked up): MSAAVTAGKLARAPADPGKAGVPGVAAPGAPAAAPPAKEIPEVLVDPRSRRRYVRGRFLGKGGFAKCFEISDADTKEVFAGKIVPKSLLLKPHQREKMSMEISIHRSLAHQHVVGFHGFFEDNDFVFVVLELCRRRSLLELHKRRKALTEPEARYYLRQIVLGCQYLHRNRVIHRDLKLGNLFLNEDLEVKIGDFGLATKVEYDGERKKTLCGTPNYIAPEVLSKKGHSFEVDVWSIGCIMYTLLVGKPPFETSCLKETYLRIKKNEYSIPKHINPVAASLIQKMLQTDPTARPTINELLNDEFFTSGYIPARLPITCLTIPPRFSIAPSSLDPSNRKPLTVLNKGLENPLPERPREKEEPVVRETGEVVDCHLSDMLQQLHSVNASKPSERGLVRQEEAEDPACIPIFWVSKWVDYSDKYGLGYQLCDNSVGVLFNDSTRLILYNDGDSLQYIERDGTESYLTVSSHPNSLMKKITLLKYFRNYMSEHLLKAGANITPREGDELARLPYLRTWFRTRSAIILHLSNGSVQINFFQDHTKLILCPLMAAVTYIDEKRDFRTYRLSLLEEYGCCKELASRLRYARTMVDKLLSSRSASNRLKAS
Cav3 T inh: human Cav3.2 channel inhibition, primary screen. 100,000 compounds, 4% hits. Cav3.2-expressing cells, Fluo-4 calcium fluorescence FDSS; active compounds read low. AID 449739. O95180. B-score at 10 µM;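 active = single-dose well whose peak fluorescence ratio is a statistical outlier from its plate by either plate-standardised score or position-corrected B-score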
FAK blocker: FAK (human) kinase inhibition | biochemical FAK kinase activity assay | AID 727 | 97,000 compounds, 0.84% hits | inhibition, %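 (tested at 7 µM)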 | Q05397; in the data active = inhibition above about 19%;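 also: 0% = DMSO and 100% = reference compound high control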
Plk1 PBD FP: inhibitors of human Plk1 polo box domain binding. P53350. 97,000 compounds, 0.13% hits. inhibition, %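 (tested at about 20 µM)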. Plk1 PBD phosphopeptide binding, fluorescence polarization; in the data active = inhibition above about 34%, passing the limit was not always enough
PTK2B oligo ant: Pyk2 (human) oligomerization antagonism; Q14289; Q293 cells, Pyk2 FERM NanoBiT luminescence; active compounds read low; z-score (the deposit names both 25 µM and 10 µM); 99,000 compounds, 0.83% hits; AID 1347419;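 active = Z-score of -3 or lower, scaled per plate to the spread of control and sample wells; inactive = z-score above -3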;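 also: negative z-score means lost luminescence so less FERM oligomerization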
Numbers without * were called inactive; . = not tested or not shown; [ ] = dose if it differs, or a comment. Only some compounds are listed: those with a hit (about 5.8% of all), similar ones and a draw of the others.

SMILES	Rev-RRE block	PLK1 inh	Cav3 T inh	FAK blocker	Plk1 PBD FP	PTK2B oligo ant
Cc1ccc2c(c1)c(C)c(C)n2CC(O)Cn1nnc2ccccc21 (stereo unspecified)	5.6	3.2	-4.74*	4.5	-31.9	0.47
CCCN(CCC)C(=O)CC(c1ccccc1)c1ccc(C)cc1O (stereo unspecified)	6.6	-5.2	-5.71*	1.0	8.0	-2.29
CCn1c(SCC(=O)Nc2ccc(C(=O)OC)cc2)nc2cccnc21	7.2	-11.5	-0.27	-1.4	-10.9	0.09
CCN(CC)S(=O)(=O)c1cccc(-c2nnc(SC(C)C(=O)NCCC3=CCCCC3)o2)c1 (stereo unspecified)	-0.5	-12.5	-2.89*	-4.0	4.7	-0.6
Cn1c(=O)[nH]c(=O)c2c1nc(Br)n2CC(O)c1ccccc1 (stereo unspecified)	7.2	-10.8	-0.387	-1.8	10.9	1.91
N[C@H]1CONC1=O	.	.	0.0405	.	.	.
COc1ccc(OC)c(/C(O)=C/C(=O)C(=O)Nc2cc(C)ccc2OC)c1	8.0	-11.0	-5.55*	-0.7	0.3	-0.02
c1ccc(-c2ccccc2-c2nc(-c3cccnc3)no2)cc1	12.5	-5.7	-4.95*	-0.1	1.6	-2.13
Cc1ccccc1NC(=O)c1ccc(-n2cncn2)nc1	6.7	-9.2	.	15.9	-7.7	0.22
Cc1c(NC(=O)C(C)OC(=O)CC2Sc3ccccc3NC2=O)c(=O)n(-c2ccccc2)n1C (stereo unspecified)	3.2	-18.6	0.382	3.0	-2.9	0.86
O=C(Nc1ccc(S(=O)(=O)Nc2ccccc2)cc1)C1COc2ccccc2O1 (stereo unspecified)	19.4	-5.0	-3.83*	1.4	10.9	0.02
Cc1ccc(C(=O)Nc2nc(=O)n(C(=O)c3ccccc3C)s2)cc1	2.5	-1.4	-7.43*	-0.3	0.0	0.1
Cc1cc(C)c2c(n1)nn1c(N3CCN(Cc4ccccc4)CC3)cc(C)nc21	.	.	.	.	.	-0.49
CON1C(=O)C(=O)N(OC)C2CCCCC21 (stereo unspecified)	4.2	-10.5	.	-0.4	-26.4	0.9
COC(=O)C(Cc1ccccc1)NS(=O)(=O)c1ccc(F)cc1Br (stereo unspecified)	.	.	-0.198	.	.	.
O=C(Cc1ccccc1)N/N=C/c1ccccc1OCc1ccc(Cl)cc1	10.4	4.7	-0.75	1.2	4.1	-0.96
COc1cc(C2/C(=C(/O)c3ccc(F)cc3)C(=O)C(=O)N2CCCC(=O)O)ccc1O (stereo unspecified)	-1.3	-3.0	0.0254	-8.1	-5.8	0.75
COc1cccc2cc(C(=O)NCc3ccco3)c(=Nc3ccc(C(=O)O)cc3)oc12	1.4	-7.5	-1.99	2.9	-10.2	0.69
COc1ccccc1C(=O)Nc1ncc2c(n1)CC(c1ccco1)CC2=O (stereo unspecified)	5.4	-8.9	-0.155	-0.6	-11.0	-0.41
CC(=O)Nc1ccccc1-c1nc2ccccc2nc1OCC(=O)c1ccc2ccccc2c1	3.4	-14.9	-1.36	1.3	-16.0	-2.32
Cn1c(=O)[nH]c(=O)c2c1nc(N1CCCC1)n2CCSc1nc2ccccc2[nH]1	1.6	-5.0	-0.0898	1.2	-12.9	.
CCOC(=O)c1ccc2[nH]cc(C(C)=O)c(=O)c2c1	52.7*	-7.2	0.00116	6.2	-17.3	-0.51
N#Cc1nc(Cc2ccccc2)oc1NCc1ccccc1	9.0	-1.6	-5.41*	0.4	17.7	-1.51
C=CCn1c(COc2ccc(Cl)cc2)nnc1SCC(=O)NCC(=O)OCC	6.9	2.8	2.27	13.9	-7.6	0.34
O=C1C(=O)c2ccc(-c3ccccc3)cc2-c2ccccc21	7.2	-3.4	0.0538	55.6*	29.1	-4.79*
SMILES	Rev-RRE block	PLK1 inh	Cav3 T inh	FAK blocker	Plk1 PBD FP	PTK2B oligo ant
COc1c(F)c(F)c(C(=O)Nc2ccc(N3CCN(Cc4ccccc4)CC3)cc2)c(F)c1F	6.2	-10.1	-4.17	-0.2	-7.3	-0.22
CC(=O)NCC(=O)OCC(=O)c1ccc(C)c(C)c1	9.0	-10.2	0.036	5.1	-0.4	1.15
Cc1cc(NC(=O)Cn2nnc3sc4c(c3c2=O)CCC(C(C)(C)C)C4)no1 (stereo unspecified)	3.8	3.3	-7.33*	5.5	2.9	0.05
COc1ccc(CNC(=O)C/C(C)=N/NC(=O)C(c2ccccc2)c2ccccc2)cc1	-0.3	-6.1	-4.25*	-5.4	4.1	-0.2
Cc1nc2c(cnn2-c2ccccc2Cl)c(=O)n1-c1ccc(C(C)C)cc1	6.7	3.7	-6.22*	-0.4	12.4	-1.6
Cc1cccc(-c2noc(CCC(=O)NCc3ccccc3)n2)c1	4.9	-11.2	-3.13	1.1	20.5	1.87
CCCN(CCC)c1nc(NC2CCN(C(=O)OCC)CC2)nc(OC)n1	-3.7	-11.7	-11.2*	-8.3	-1.7	-1.78
Cc1ccccc1NC(C)C(=O)N/N=C/c1ccccc1OCc1cccc(Br)c1 (stereo unspecified)	10.0	-10.5	-6.38*	6.9	34.7	-1.99
Cc1ccc(C2CC(C(F)(F)F)n3nc(C(=O)NCc4c(C)nn(C)c4C)c(Cl)c3N2)cc1 (stereo unspecified)	-4.0	-11.7	-1.85	-0.6	-10.3	-3.47*
Cc1ccc(C(=O)NCc2ccco2)cc1S(=O)(=O)Nc1cccc(C)c1C	4.1	-1.2	0.588	0.3	-2.9	-1.37
Cc1sc2nc(SCC(=O)c3cc(C)n(CC4CCCO4)c3C)n(C(C)C)c(=O)c2c1C (stereo unspecified)	2.1	-10.4	-4.09*	3.1	-38.0	0.29
Cc1cccc(C)c1OCC(=O)Nc1oc(-c2ccccc2)c(-c2ccccc2)c1C#N	8.0	-5.5	-3.19	-2.8	-34.5	-3.47*
COC(=O)c1sc(NC(=O)c2ccc(Cn3cc(Cl)cn3)o2)c(C#N)c1C	13.4	-19.1	-3.73*	4.8	-12.7	1.46
Oc1ccc(-c2[nH]nc(-c3ccccc3)c2-c2nc3ccccc3[nH]2)cc1	1.5	-2.7	-5.5*	-0.7	-4.2	-0.17
Cc1ccc(S(=O)(=O)C2(C(=O)N3CCCCC3C)CC2)cc1 (stereo unspecified)	0.2	-6.6	-0.24	2.5	20.2	-0.43
N#CCSc1nnc(COc2cccc3ccccc23)n1-c1ccccc1	3.8	-7.0	-4.62*	6.9	-5.6	-0.85
COc1cccc(OCCNc2cc(N3CCCCC3)ccc2[N+](=O)[O-])c1	9.2	-7.5	-4.09*	4.2	3.9	-0.97
COc1ccc(Cl)cc1Nc1nc(C)cc(C)c1C(N)=O	4.4	-7.8	.	1.4	23.1	0.77
COc1ccc(/C=N/Nc2ccccc2)cc1Cn1nc(C)c([N+](=O)[O-])c1C	-4.8	3.1	-1.68	0.0	23.9	-0.48
Cn1c(SCC(=O)N2CCN(c3ccccc3)CC2)nnc1-c1c[nH]c2ccccc12	3.3	67.0*	-0.649	2.5	15.1	.
CCNC(=O)NC(=O)CSc1nc2ccccc2n1CCOC	7.4	-7.5	0.197	5.0	8.4	-0.4
COc1ccc(CN2CCN(c3ccccn3)CC2)cc1OCc1ccccc1	.	.	-0.819	.	.	1.21
O=C(Nc1ccccc1)C1=C[C@H](C2CC2)C[C@H](OCCCCO)O1	.	.	1.35	.	.	.
